Data set [1] can be described thus: Drug uptake in skin tumor of F1 mouse implanted with mouse S37 cells assessed as normalized fluorescence at 2.5 mg/kg, iv measured up to 24 hrs in presence of He-Ne laser radiation by local fluorescence spectroscopic analysis. Format: ADME, organism-based. The settings on record: in vivo. Summed up: (§1)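 S37 sarcoma-bearing immunocompetent F1 mice (18−22 g) given PS 2.5 mg/kg iv. Animals sacrificed at 0.25, 0.5, 2, 4 and 24 h, with three animals per time point. Skin, tumor and organ samples were read ex vivo by contact local fluorescence spectroscopy under He−Ne 632.8 nm excitation. Integrated 640−900 nm emission was normalized to the backscattered laser signal to give FN.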

A short description of data set [2]: Phototoxicity against mouse S37 cells implanted in F1 mouse assessed as tumor growth inhibition at 2.5 mg/kg, iv preincubated for 30 mins with subsequent 150 J/cm2 irradiation measured on day 20 post irradiation relative to control. Format: functional. The settings on record: S37, light or radiation study, read-out: TGI. Summed up:
(§2)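 S37 sarcoma mice treated on day 7 of tumor growth with compound iv; tumors 140–160 mm3 beforehand, droperidol 0.25 mg ip as anesthetic. LED irradiation at 800 ± 21 nm, 100 mW/cm2, 150 J/cm2, given 15 or 30 min after dosing. Controls got iv 0.9% NaCl. Volume = d1×d2×d3×0.52; TGI = […]×100%.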

The nature of data set [3]: Phototoxicity against mouse S37 cells implanted in F1 mouse assessed as tumor growth inhibition at 2.5 mg/kg, iv preincubated for 15 mins with subsequent 150 J/cm2 irradiation measured on day 11 post irradiation relative to control. Format: functional. The settings on record: S37, light or radiation study, read-out: TGI. Summed up:
as §2

A short description of data set [4]: Drug uptake in liver tumor of F1 mouse implanted with mouse S37 cells assessed as normalized fluorescence at 2.5 mg/kg, iv measured up to 24 hrs post injection in presence of He-Ne laser radiation by local fluorescence spectroscopic analysis. It is filed as ADME, organism-based. As to conditions: in vivo; call rule not given here. In a few lines: (§3)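 Single iv dose of 2.5 mg/kg given to F1 mice bearing S37 sarcoma. Skin, muscle, liver, kidney, spleen and tumor taken from three animals each at 0.25, 0.5, 2, 4 and 24 h and read ex vivo by contact local fluorescence spectroscopy. He–Ne 632.8 nm excitation; 640–900 nm integral normalized to backscattered laser signal (FN).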

Data set [5] is described as follows: Phototoxicity against mouse S37 cells implanted in F1 mouse assessed as tumor growth inhibition at 2.5 mg/kg, iv preincubated for 30 mins with subsequent 150 J/cm2 irradiation measured on day 11 post irradiation relative to control. It is filed as functional. The settings on record: S37, light or radiation study, read-out: TGI. Summed up:
as §2

Data set [6] is described as follows: Dark toxicity against mouse S37 cells assessed as cell growth inhibition up to 15 uM after 24 hrs by MTT assay. Format: cell-based. The settings on record: s37, 24 h. In a few lines: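 S37 mouse sarcoma cells in DMEM with 2 mM L-glutamine and 10% FBS, 37 °C, 5% CO2. Compound added 24 h after plating and kept without irradiation for 24 h in the dark. Survival scored visually and by MTT colorimetry.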

Data set [7] in a line: Drug distribution in mouse S37 cell cytoplasmic vesicles at 1 uM for 4 hrs by microspectroscopy. Format: ADME.
For the next data set, the system named is Mus musculus. The data set can be described thus: Toxicity in F1 mouse implanted with mouse S37 cells at 2.5 mg/kg, iv preincubated for 15 to 30 mins with subsequent 150 J/cm2 irradiation measured up to 16 days post irradiation. It is filed as organism-based. The settings on record: in vivo, 384 h. Summed up:
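F1 mice bearing S37 sarcoma (140−160 mm3) were treated on day 7 of tumour growth with 2.5 or 5.0 mg/kg iv; controls received iv 0.9% NaCl. Animals were anaesthetised with droperidol 0.25 mg/animal ip. LED irradiation (800 ± 21 nm, 100 mW/cm2, 150 J/cm2) followed 15 or 30 min after dosing. Tumour volume was calculated as d1×d2×d3×0.52, with TGI computed versus controls. Tumour-free animals were followed for 90 d.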

Data set [8] is described as follows: Drug distribution in mouse S37 cell cytoplasm at 1 uM for 4 hrs by laser scanning confocal microscopic analysis. It is filed as ADME. Summed up: (§4)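 Mouse sarcoma S37 cells exposed to 1 μM photosensitizer for 4 h, then imaged by laser scanning confocal microscopy with a 63×/1.46 oil objective. Excitation 543 nm at 10 μW; emission collected above 655 nm on an APD detector. Intracellular localization judged against transmitted-light images.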

Data set [9] is described as follows: Drug distribution in mouse S37 cell cytoplasmic vesicles at 1 uM for 4 hrs by laser scanning confocal microscopic analysis. Format: ADME. Summed up: as §4
The nature of data set [10]: Phototoxicity against mouse S37 cells implanted in F1 mouse assessed as tumor growth inhibition at 2.5 mg/kg, iv preincubated for 30 mins with subsequent 150 J/cm2 irradiation measured on day 15 post irradiation relative to control. It is filed as functional. The settings on record: S37, light or radiation study, read-out: TGI. In a few lines: as §2
Data set [11] is described as follows: Drug uptake in kidney tumor of F1 mouse implanted with mouse S37 cells assessed as normalized fluorescence at 2.5 mg/kg, iv measured up to 24 hrs post injection in presence of He-Ne laser radiation by local fluorescence spectroscopic analysis. The settings on record: in vivo. It is filed as ADME, organism-based. In a few lines: as §3
A short description of data set [12]: Drug uptake in tumor of F1 mouse implanted with mouse S37 cells at 2.5 mg/kg, iv measured after 24 hrs in presence of He-Ne laser radiation by local fluorescence spectroscopic analysis. It is filed as ADME, organism-based, Neoplasm. The settings on record: in vivo. In a few lines: as §3
Data set [13] in a line: Drug distribution in mouse S37 cell nuclear membrane at 1 uM for 4 hrs by laser scanning confocal microscopic analysis. Format: ADME. In a few lines:
as §4

Data set [14] can be described thus: Drug uptake in tumor of F1 mouse implanted with mouse S37 cells at 2.5 mg/kg, iv measured after 2 hrs in presence of He-Ne laser radiation by local fluorescence spectroscopic analysis. As to conditions: in vivo. It is filed as ADME, organism-based, Neoplasm. In a few lines:
as §3

Data set [15] can be described thus: Drug uptake in tumor of F1 mouse implanted with mouse S37 cells assessed as normalized fluorescence units at 2.5 mg/kg, iv measured after 15 mins in presence of He-Ne laser radiation by local fluorescence spectroscopic analysis. As to conditions: in vivo, 0.25 h. It is filed as ADME, organism-based, Neoplasm. Summed up: as §1
The nature of data set [16]: Drug distribution in mouse S37 cell membrane at 1 uM for 4 hrs by laser scanning confocal microscopic analysis. It is filed as ADME, cell-based. In a few lines: as §4
Data set [17] can be described thus: Phototoxicity against mouse S37 cells implanted in F1 mouse assessed as tumor growth inhibition at 2.5 mg/kg, iv preincubated for 30 mins with subsequent 150 J/cm2 irradiation measured on day 18 post irradiation relative to control. The settings on record: S37, light or radiation study, read-out: TGI. Format: functional. In a few lines: as §2
The nature of data set [18]: Drug uptake in spleen tumor of F1 mouse implanted with mouse S37 cells assessed as normalized fluorescence at 2.5 mg/kg, iv measured up to 24 hrs post injection in presence of He-Ne laser radiation by local fluorescence spectroscopic analysis. Format: ADME, organism-based. As to conditions: in vivo. Summed up:
as §3

Data set [19] in a line: Phototoxicity against mouse S37 cells implanted in F1 mouse assessed as tumor growth inhibition at 2.5 mg/kg, iv preincubated for 30 mins with subsequent 150 J/cm2 irradiation measured on day 8 post irradiation relative to control. As to conditions: S37, light or radiation study, read-out: TGI. Format: functional. Summed up: as §2
The nature of data set [20]: Phototoxicity against rat Sarcoma M1 cells implanted in rat assessed as volume of tumor necrotic zones at 2.5 mg/kg, ip administered as single dose on day 11 after inoculation followed by 300 J/cm2 irradiation after 2.5 to 3 hrs measured on day 1 post photodynamic therapy (reference value: 32 +/- 6 %). It is filed as functional. Summed up:
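Rat M1 sarcoma was implanted subcutaneously in the left thigh, with randomisation on day 10. A single 2.5 mg/kg ip dose was given on day 11, then 810 nm laser (0.51 W/cm2, 300 J/cm2, 10 min) after 2.5−3 h. Tumours were sectioned on days 1, 3 and 12 after PDT (controls days 12, 14, 23), five animals per point. Parenchyma and necrotic zone volumes were estimated on hematoxylin and eosin staining.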

For `CCCO/N=C(\C)c1c(C)c2cc3nc(c4c5[nH]c(cc6nc(cc1[nH]2)[C@H](C)[C@H]6CC)c(C)c5C(=O)N(OCCC)C4=O)[C@@H](CCC(=O)OC)[C@@H]3C`, the Flu intensity in data set [1] amounted to 2 RU; in data set [15], 4.4 RU. The inhibition in vivo at 2.5 mg/kg came out at 65.9% in data set [2]; 100% in data set [3]; 88.6% in [5]; 81.5% in [10]; 77.1% in data set [17]; 100% in data set [19]. Moreover, the Drug uptake result in [4] was “Active”; in data set [7], “Active”; in data set [8], “Not Active”; in data set [9], “Active”; in data set [11], “Active”; in [12], “Not Active”. For the same compound, the Drug uptake entry in [13] is recorded as “Not Active”; in data set [14], “Active”; in [16], “Not Active”; in data set [18], “Active”. Further, the Activity entry (in data set [6]; with Mus musculus) was “Non-Toxic” throughout.

With `CCCO/N=C(\C)c1c(C)c2cc3nc(c4c5[nH]c(cc6nc(cc1[nH]2)[C@@H](C)[C@@H]6CC)c(C)c5C(=O)N(OCCC)C4=O)[C@H](CCC(=O)NCCSSCCNC(=O)CC[C@@H]1c2nc(cc4[nH]c(cc5nc(cc6[nH]c7c2C(=O)N(OCCC)C(=O)c7c6C)[C@H](CC)[C@H]5C)c(/C(C)=N/OCCC)c4C)[C@H]1C)[C@H]3C`, in [1], the Flu intensity was 2 RU. For the same compound, the inhibition in vivo at 2.5 mg/kg in data set [2] came out at 75.5%; in [5], 97.4%; in data set [10], 93.9%; in data set [17], 88%; in data set [19], 100%. Also, the Activity in data set [20] is recorded as 60%; in [6] it was “Non-Toxic”; in the data set with Mus musculus, “Non-Toxic”. The Drug uptake entry in data set [4] is reported as “Active”; in data set [7], “Active”; in data set [8], “Not Active”; in data set [9] it was “Active”; in data set [11], “Active”; in [12], “Not Active”. The Drug uptake result in data set [13] is “Not Active”; in data set [14] it was “Active”; in data set [16], “Not Active”; in data set [18] it was “Active”.

Source of the values: ChEMBL document CHEMBL4024769, “Synthesis and Investigation of Photophysical and Biological Properties of Novel S-Containing Bacteriopurpurinimides” (J Med Chem, 2017).
